Data as given in ChEMBL document CHEMBL1143334, “Peri-substituted hexahydro-indolones as novel, potent and selective human EP3 receptor antagonists” (Bioorg Med Chem Lett, 2009).
Converted amounts (≈) assume the structure as drawn. The source made the active and inactive calls. The rule behind the calls is not given here.

Experiments:
[1] = target: T1, Prostaglandin E2 receptor EP3 subtype (Homo sapiens) (UniProt P43115); test: Ratio of IC50 for human EP3 receptor in presence of 10% human serum to IC50 for human EP3 receptor in buffer
T1 sequence (whole entry): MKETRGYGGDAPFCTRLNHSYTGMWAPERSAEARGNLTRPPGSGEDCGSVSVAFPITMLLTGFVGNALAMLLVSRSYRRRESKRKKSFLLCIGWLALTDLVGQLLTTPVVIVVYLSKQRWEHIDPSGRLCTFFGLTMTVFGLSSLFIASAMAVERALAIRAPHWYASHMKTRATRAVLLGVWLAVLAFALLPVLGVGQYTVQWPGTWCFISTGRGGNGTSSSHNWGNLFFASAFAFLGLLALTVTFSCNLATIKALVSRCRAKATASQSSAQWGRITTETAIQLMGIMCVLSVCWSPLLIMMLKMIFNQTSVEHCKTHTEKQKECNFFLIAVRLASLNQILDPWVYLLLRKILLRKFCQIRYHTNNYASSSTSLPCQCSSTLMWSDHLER
Method in brief: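 Displacement of [3H]-PGE2 from human EP3 membrane preparations was run both with 10% human serum and in buffer alone. Fold-shift is IC50 with serum divided by IC50 in buffer.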

[2] = target: T2, Prostaglandin E2 receptor EP3 subtype (Homo sapiens, UniProt P43115); test: Displacement of [3H]PGE2 from human EP3 receptor
T2 sequence (P43115 whole entry): T1 sequence (whole entry)
Method in brief: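 Displacement of [3H]-PGE2 from human EP3 receptor membrane preparations was run in buffer. IC50 values come from at least three experiments each.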

[3] = Metabolic stability in rat liver microsomes after 30 mins; assay type: ADME, Microsome; conditions: read-out: Stability
Method in brief: (§1)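 Compound was incubated 30 min with liver microsomes from each species. Percent parent remaining was measured by LC/MS/MS.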

[4] = Metabolic stability in human liver microsomes after 30 mins; assay type: ADME, Microsome; conditions: read-out: Stability; method in brief: as §1
[5] = target: Prostaglandin F2-alpha receptor (Homo sapiens, UniProt P43088); test: Binding affinity to human FP receptor by radioligand binding assay
[6] = target: Prostaglandin E2 receptor EP2 subtype (Homo sapiens, UniProt P43116); test: Binding affinity to human EP2 receptor at 20 uM by radioligand binding assay
Homo sapiens [7] = species: Homo sapiens; test: Selectivity of human FP receptor over human EP3 receptor
Homo sapiens [8] = species: Homo sapiens; test: Selectivity of human EP2 receptor over human EP3 receptor
[9] = target: T3, Prostaglandin E2 receptor EP4 subtype (Homo sapiens, UniProt P35408); test: Binding affinity to human EP4 receptor by radioligand binding assay
[10] = target: T4, Prostaglandin E2 receptor EP1 subtype (Homo sapiens, UniProt P34995); test: Binding affinity to human EP1 receptor by radioligand binding assay
T4 sequence (P34995 whole entry): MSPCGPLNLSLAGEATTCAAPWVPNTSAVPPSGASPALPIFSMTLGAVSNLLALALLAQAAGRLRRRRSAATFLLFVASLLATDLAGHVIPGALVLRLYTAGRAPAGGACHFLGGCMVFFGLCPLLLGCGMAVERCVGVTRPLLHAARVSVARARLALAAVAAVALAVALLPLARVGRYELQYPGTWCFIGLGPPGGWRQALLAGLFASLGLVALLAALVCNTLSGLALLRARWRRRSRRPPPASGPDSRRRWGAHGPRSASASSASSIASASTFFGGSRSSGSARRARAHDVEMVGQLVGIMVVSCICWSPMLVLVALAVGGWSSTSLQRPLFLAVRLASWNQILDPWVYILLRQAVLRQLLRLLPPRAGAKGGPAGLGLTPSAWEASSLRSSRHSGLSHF

Homo sapiens [11] = species: Homo sapiens; test: Selectivity of human EP4 receptor over human EP3 receptor
Homo sapiens [12] = species: Homo sapiens; test: Selectivity of human EP1 receptor over human EP3 receptor
[13] = target: T2, Prostaglandin E2 receptor EP3 subtype; test: Antagonist activity at human EP3 receptor expressed in CHO-K1 cells assessed as reversal of inhibition of forskolin-induced cAMP production; assay type: functional, cell-based
Method in brief: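 CHO-K1 cells stably expressing human EP3 were exposed to increasing test compound concentrations for 10 min at 37 °C, with 5 μM forskolin plus 5 nM PGE2 present. Read-out was the block of PGE2's inhibition of the forskolin-induced cAMP rise, giving IC50.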

[14] = target: T5, Prostaglandin E2 receptor EP1 subtype (Homo sapiens) (UniProt P34995); test: Binding affinity to human EP1 receptor at 20 uM by radioligand binding assay
T5 sequence (whole entry): T4 sequence (P34995 whole entry)

[15] = target: T3, Prostaglandin E2 receptor EP4 subtype; test: Binding affinity to human EP4 receptor at 20 uM by radioligand binding assay
[16] = Aqueous solubility in 50 mM PSB buffer at pH 7.4 by HPLC analysis; assay type: physicochemical
Method in brief: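 Samples were stirred overnight in 50 mM PSB buffer, pH 7.4, then filtered. Concentration was measured by HPLC against a 5-point standard curve, giving thermodynamic solubility.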

T3 sequence (P35408 whole entry): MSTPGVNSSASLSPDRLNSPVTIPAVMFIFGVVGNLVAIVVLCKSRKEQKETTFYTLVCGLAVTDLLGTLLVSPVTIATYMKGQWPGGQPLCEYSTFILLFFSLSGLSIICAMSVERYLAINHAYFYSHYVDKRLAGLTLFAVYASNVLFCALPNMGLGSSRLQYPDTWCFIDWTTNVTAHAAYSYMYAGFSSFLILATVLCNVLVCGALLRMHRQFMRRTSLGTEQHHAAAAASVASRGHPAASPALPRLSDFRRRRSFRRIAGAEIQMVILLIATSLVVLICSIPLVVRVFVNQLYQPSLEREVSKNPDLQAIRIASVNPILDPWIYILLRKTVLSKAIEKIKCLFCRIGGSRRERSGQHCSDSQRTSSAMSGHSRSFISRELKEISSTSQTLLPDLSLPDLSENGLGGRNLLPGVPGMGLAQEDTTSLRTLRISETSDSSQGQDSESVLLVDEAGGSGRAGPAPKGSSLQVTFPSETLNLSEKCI
Prostaglandin F2-alpha receptor, sequence (P43088 whole entry): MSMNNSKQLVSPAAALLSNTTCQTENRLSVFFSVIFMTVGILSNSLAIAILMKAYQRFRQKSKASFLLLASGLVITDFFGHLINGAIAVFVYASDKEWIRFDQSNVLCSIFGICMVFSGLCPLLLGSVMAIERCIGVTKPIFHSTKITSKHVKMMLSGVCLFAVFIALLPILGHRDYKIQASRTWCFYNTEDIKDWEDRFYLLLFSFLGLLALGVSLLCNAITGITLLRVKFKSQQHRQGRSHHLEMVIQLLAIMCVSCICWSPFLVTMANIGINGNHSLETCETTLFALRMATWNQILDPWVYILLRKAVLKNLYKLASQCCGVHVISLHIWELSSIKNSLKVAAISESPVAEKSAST
Prostaglandin E2 receptor EP2 subtype, sequence (P43116 whole entry): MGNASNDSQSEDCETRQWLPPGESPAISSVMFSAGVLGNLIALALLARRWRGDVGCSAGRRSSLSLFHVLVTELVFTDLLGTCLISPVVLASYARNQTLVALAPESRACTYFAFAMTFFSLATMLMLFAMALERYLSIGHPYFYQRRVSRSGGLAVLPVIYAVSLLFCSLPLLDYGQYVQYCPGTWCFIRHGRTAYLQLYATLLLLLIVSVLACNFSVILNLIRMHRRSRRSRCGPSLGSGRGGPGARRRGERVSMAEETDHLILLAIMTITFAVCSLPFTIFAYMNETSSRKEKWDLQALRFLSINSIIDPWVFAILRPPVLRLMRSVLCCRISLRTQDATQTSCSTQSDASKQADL

fold change (FC) [1]	IC50 [2] [nM]	remaining at 0.5 h [3] [%]	remaining at 0.5 h [4] [%]	SMILES	other results
6.2	5.6	84	76	COc1cccc(CN2C(=O)CC3(C)CCCC(/C=C/C(=O)NS(=O)(=O)c4cc(F)c(F)cc4F)=C23)c1 (configuration not stated)	–
62.4	5.6	–	–	COc1cccc(CN2C(=O)CC3(C)CCCC(/C=C/C(=O)NS(=O)(=O)c4cc(F)cc(F)c4)=C23)c1 (configuration not stated)	–
47.1	11.2	–	–	COC(=O)C12CCCC(/C=C/C(=O)NS(=O)(=O)c3cc(F)c(F)cc3F)=C1N(Cc1ccc(Cl)cc1Cl)C(=O)C2 (configuration not stated)	–
4.2	12.9	42	76	COc1cccc(CN2C(=O)CC3(C)CCCC(/C=C/C(=O)NS(=O)(=O)c4ccc(F)c(F)c4)=C23)c1 (configuration not stated)	IC50 [5]: 6400 nM; Activity [6]: inactive; Selectivity ratio (Homo sapiens [7]): > 1000; Selectivity ratio (Homo sapiens [8]): > 1000; IC50 [9]: 7500 nM; IC50 [10]: 1400 nM; Selectivity ratio (Homo sapiens [11]): > 1000; Selectivity ratio (Homo sapiens [12]): > 1000
17.7	3.5	22	80	CC12CCCC(/C=C/C(=O)NS(=O)(=O)c3cc(Cl)c(Cl)s3)=C1N(Cc1ccc(F)c(F)c1)C(=O)C2 (configuration not stated)	IC50 [13]: 5.2 nM
3	3.8	50	74	CC12CCCC(/C=C/C(=O)NS(=O)(=O)c3cc(Cl)c(Cl)s3)=C1N(Cc1ccc(F)cc1)C(=O)C2 (configuration not stated)	IC50 [5]: 27400 nM; Activity [6]: inactive; Selectivity ratio (Homo sapiens [7]): > 1000; Selectivity ratio (Homo sapiens [8]): > 1000; Selectivity ratio (Homo sapiens [11]): > 1000; Activity [14]: inactive; Activity [15]: inactive; Selectivity ratio (Homo sapiens [12]): > 1000
–	–	–	–	CC1C(=O)N(Cc2ccc(F)c(F)c2)c2c(/C=C/C(=O)NS(=O)(=O)c3cc(F)c(F)cc3F)cccc21 (configuration not stated)	solubility [16]: 1.58 mg/mL (≈ 2950 µM)
61.2	9.8	62	70	CC12CCCC(/C=C/C(=O)NS(=O)(=O)c3cc(Cl)cc(Cl)c3)=C1N(Cc1ccc(Cl)cc1Cl)C(=O)C2 (configuration not stated)	–
25.2	57.2	79	78	CC12CCCC(/C=C/C(=O)NS(=O)(=O)c3cccs3)=C1N(Cc1ccc(Cl)cc1Cl)C(=O)C2 (configuration not stated)	–
33.2	1.8	–	–	CC12CCCC(CCC(=O)NS(=O)(=O)c3cc(F)c(F)cc3F)=C1N(Cc1ccc(F)c(F)c1)C(=O)C2 (configuration not stated)	–
5.8	4.3	50	49	CC12CCCC(/C=C/C(=O)NS(=O)(=O)c3cc(F)c(F)cc3F)=C1N(Cc1cccc(Cl)c1Cl)C(=O)C2 (configuration not stated)	IC50 [5]: 7400 nM; Activity [6]: inactive; Selectivity ratio (Homo sapiens [7]): > 1000; Selectivity ratio (Homo sapiens [8]): > 1000; Selectivity ratio (Homo sapiens [11]): > 1000; Activity [14]: inactive; IC50 [13]: 4.5 nM; Activity [15]: inactive; Selectivity ratio (Homo sapiens [12]): > 1000
8.2	9.5	18	67	CC12CCCC(/C=C/C(=O)NS(=O)(=O)c3cc(Cl)c(Cl)s3)=C1N(Cc1cccc(F)c1)C(=O)C2 (configuration not stated)	–
7.8	3.4	–	–	CC12CCCC(/C=C/C(=O)NS(=O)(=O)c3ccc(F)c(F)c3)=C1N(Cc1cccc(Cl)c1Cl)C(=O)C2 (configuration not stated)	IC50 [13]: 3.5 nM
22	20.6	–	–	COC(=O)C12CCCC(/C=C/C(=O)NS(=O)(=O)c3ccc(F)c(F)c3)=C1N(Cc1ccc(Cl)cc1Cl)C(=O)C2 (configuration not stated)	–
5.4	84.1	–	–	CC12CCCC(/C=C/C(=O)NS(=O)(=O)c3cc(F)cc(F)c3)=C1N(Cc1ccc(F)cc1)C(=O)C2 (configuration not stated)	IC50 [5]: 4200 nM; Activity [6]: inactive; Selectivity ratio (Homo sapiens [7]): > 1000; Selectivity ratio (Homo sapiens [8]): > 1000; Selectivity ratio (Homo sapiens [11]): > 1000; Activity [14]: inactive; Activity [15]: inactive; Selectivity ratio (Homo sapiens [12]): > 1000
–	–	–	–	Cc1cn(Cc2ccc(F)c(F)c2)c2c(/C=C/C(=O)NS(=O)(=O)c3cc(F)c(F)cc3F)cc(F)cc12	solubility [16]: < 0.04 mg/mL
18	3.4	–	–	CC12CCCC(/C=C/C(=O)NS(=O)(=O)c3ccc(F)c(F)c3)=C1N(Cc1ccc(Cl)cc1Cl)C(=O)C2 (configuration not stated)	–
4.8	6.4	64	62	COc1cccc(CN2C(=O)CC3(C)CCCC(/C=C/C(=O)NS(=O)(=O)c4cc(Cl)c(Cl)s4)=C23)c1 (configuration not stated)	IC50 [5]: 6100 nM; Activity [6]: inactive; Selectivity ratio (Homo sapiens [7]): > 1000; Selectivity ratio (Homo sapiens [8]): > 1000; Selectivity ratio (Homo sapiens [11]): > 1000; Activity [14]: inactive; IC50 [13]: 5.8 nM; Activity [15]: inactive; Selectivity ratio (Homo sapiens [12]): > 1000
308	29.9	–	–	COC(=O)C12CCCC(/C=C/C(=O)NS(=O)(=O)c3cc(Cl)c(Cl)s3)=C1N(Cc1ccc(F)c(F)c1)C(=O)C2 (configuration not stated)	–
15.9	2.5	–	–	CC12CCCC(/C=C/C(=O)NS(=O)(=O)c3ccc(F)c(F)c3)=C1N(Cc1ccc(F)cc1)C(=O)C2 (configuration not stated)	–
25.7	557	–	–	C[C@]12CCC[C@@H](CCC(=O)NS(=O)(=O)c3cc(F)c(F)cc3F)[C@H]1N(Cc1ccc(F)c(F)c1)C(=O)C2	–
6.9	13.4	68	75	CC12CCCC(/C=C/C(=O)NS(=O)(=O)c3ccc(Cl)s3)=C1N(Cc1ccc(Cl)cc1Cl)C(=O)C2 (configuration not stated)	–
21.2	15.2	64	70	CC12CCCC(/C=C/C(=O)NS(=O)(=O)c3ccc(F)cc3)=C1N(Cc1ccc(Cl)cc1Cl)C(=O)C2 (configuration not stated)	–
26.8	5.6	45	68	CC12CCCC(/C=C/C(=O)NS(=O)(=O)c3cc(Cl)cc(Cl)c3)=C1N(Cc1ccc(F)c(F)c1)C(=O)C2 (configuration not stated)	IC50 [13]: 3.2 nM
217	9.2	–	–	CC12CCCC(/C=C/C(=O)NS(=O)(=O)c3cc(F)cc(F)c3)=C1N(Cc1ccc(F)c(F)c1)C(=O)C2 (configuration not stated)	–
16.3	2.2	–	–	CC12CCCC(/C=C/C(=O)NS(=O)(=O)c3cc(Cl)c(Cl)s3)=C1N(Cc1cccc(Cl)c1)C(=O)C2 (configuration not stated)	–
7.4	6.8	54	64	CC12CCCC(/C=C/C(=O)NS(=O)(=O)c3cc(Cl)c(Cl)s3)=C1N(Cc1ccc3ccccc3c1)C(=O)C2 (configuration not stated)	IC50 [5]: 10200 nM; Activity [6]: inactive; Selectivity ratio (Homo sapiens [7]): > 1000; Selectivity ratio (Homo sapiens [8]): > 1000; IC50 [10]: 6900 nM; Selectivity ratio (Homo sapiens [11]): > 1000; Activity [15]: inactive; Selectivity ratio (Homo sapiens [12]): > 1000
6.6	4.4	69	80	CC12CCCC(/C=C/C(=O)NS(=O)(=O)c3cc(Cl)c(Cl)s3)=C1N(Cc1cccc(Cl)c1Cl)C(=O)C2 (configuration not stated)	IC50 [13]: 1.7 nM
38.4	2.3	60	58	CC12CCCC(/C=C/C(=O)NS(=O)(=O)c3cc(Cl)c(Cl)s3)=C1N(Cc1ccc(Cl)cc1Cl)C(=O)C2 (configuration not stated)	–
33.7	3.8	–	–	CC12CCCC(/C=C/C(=O)NS(=O)(=O)c3cc(F)cc(F)c3)=C1N(Cc1cccc(Cl)c1Cl)C(=O)C2 (configuration not stated)	–
